Screening results deposited in PubChem BioAssay by Broad Institute.
The list is not random: actives were taken first. Their share in the collection is about 1.3%.
SIRT5 inh: inhibitors of human sirtuin-5 desuccinylase; Q9NXA8; Purified SirT5, succinyl-peptide AMC, trypsin-coupled fluorescence; inhibition, % at 15 µM; hit rate 1.1% among 330,000; AID 652115; in the data active = inhibition above about 15%; inconclusive = no clear call, values can overlap the other calls
ERp5 inh: inhibitors of human ERp5; Q15084; ERp5 insulin aggregation, absorbance 650 nm, 90 min; inhibition, % at 9.99 µM; hit rate 0.05% among 350,000;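 active = mean replicate inhibition above about 25%, with every replicate also reaching it, limit read from the data, passing the limit was not always enough; inconclusive = only one of those two criteria met; inactive = neither criterion met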
Target sequence (Q15084 whole entry, looked up): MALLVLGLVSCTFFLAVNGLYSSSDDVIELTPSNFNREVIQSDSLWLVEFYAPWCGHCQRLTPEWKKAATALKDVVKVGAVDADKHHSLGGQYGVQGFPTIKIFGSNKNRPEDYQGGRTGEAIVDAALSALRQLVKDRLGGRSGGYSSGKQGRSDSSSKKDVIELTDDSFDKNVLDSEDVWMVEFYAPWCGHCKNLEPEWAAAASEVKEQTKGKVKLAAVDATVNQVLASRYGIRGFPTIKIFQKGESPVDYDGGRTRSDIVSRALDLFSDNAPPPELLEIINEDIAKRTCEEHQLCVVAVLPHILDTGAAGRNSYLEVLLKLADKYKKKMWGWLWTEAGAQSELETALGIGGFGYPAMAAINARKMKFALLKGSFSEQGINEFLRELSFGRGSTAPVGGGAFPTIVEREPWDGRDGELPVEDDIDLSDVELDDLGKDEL
FN deposition inh: fibronectin deposition inhibition; AH1F fibroblasts, Alexa488-fibronectin deposition fluorescence, overnight; inhibition, % at 12.6 µM; hit rate 0.086% among 350,000;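 active = mean inhibition across replicates of 30% or more, regardless of how many single replicates reach that level; inconclusive = mean under 30% yet at least half of replicates reach 30%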;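 also: positive control wells lacked labelled fibronectin entirely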
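Material – AH1F fibroblast monolayer, labelled fibronectin deposition · Reagent – labelled fibronectin 24 nM · Timing – 1 h adhesion, overnight exposure · Measured by – fluorescence at 485 nm excitation, 525 nm emission · Read-out – inhibition of fibronectin deposition signal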
PDI inh: blocks human protein disulfide isomerase activity. P07237. PDI insulin aggregation turbidity, A650, 90 min. inhibition, % at 10 µM. hit rate 0.052% among 350,000. AID 588391;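 active = mean inhibition across replicates of 30% or more, whatever share of single replicates reach that level; inconclusive = mean inhibition below 30% while every single replicate reaches 30%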
MLL AF4-AF9 inh: MLL-AF4/AF9 protein interaction inhibition; hit rate 0.47% among 350,000; AlphaScreen, biotin-AF4 peptide binding to FLAG-AF9; inhibition, % at 10 µM; P42568;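 active = every replicate reaching a set inhibition limit, whatever the replicate mean, cut at about 25% in these data; inconclusive = mean inhibition reaches that limit but some replicates miss it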;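 also: 0% = plate neutral control median and 100% = total signal loss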
* marks the source's active call; other numbers are inactive results; ? = inconclusive; . = no result shown; ! = not active in a repeat.

SMILES | SIRT5 inh | ERp5 inh | FN deposition inh | PDI inh | MLL AF4-AF9 inh
Cc1ccc(S(=O)(=O)Nc2ccc3c(c2)C(=O)N([C@@H](C)CO)C[C@H](C)[C@@H](CN(C)C(=O)Nc2ccc(C(F)(F)F)cc2)O3)cc1 | 16* | -1 | . | . | -2
O=C(c1ccccc1)c1cc(Cl)ccc1N1C(=O)C=CC1=O | 0 | 9 | 50* | 2 | 14
Cc1ccc(-c2ccc3c(c2)O[C@H](CN(C)Cc2cccnc2)[C@H](C)CN([C@@H](C)CO)S3(=O)=O)cc1 | 15* | 7 | 1 | . | 6
O=C(Nc1ccccc1C(=O)N1CCOCC1)c1ccc(F)cc1 | . | . | . | 2 | .
C[C@H](CO)N1C[C@H](C)[C@@H](CN(C)CC2CCCCC2)Oc2c(NC(=O)Cc3ccccc3)cccc2C1=O | 21* | -3 | 7 | 1 | 1
COc1ccc(NC(=O)c2nc(S(=O)(=O)Cc3cccc(C)c3)ncc2Cl)c(OC)c1 | -4 | 1 | 48* | -5 | -3
COc1ccc(NC(=O)N(C)C[C@@H]2Oc3cc(C#CCN(C)C)ccc3S(=O)(=O)N([C@H](C)CO)C[C@@H]2C)cc1 | 0 | -8 | 5 | . | 6
CC(C)(C)c1ccc(OCC(O)CN2CCOCC2)cc1 (stereo unspecified) | 0 | 5 | 2 | 7 | 1
CCOc1ccccc1NC1=C(Cl)C(=O)N(Cc2ccccc2)C1=O | . | . | . | 10 | .
CN(Cc1c(C(=O)N/N=C/c2ccccc2)nnn1-c1nonc1N)c1ccccc1 | 1 | -7 | 0 | -1 | -7
CCOC(=O)c1cn(Cc2ccc(C)cc2)nn1 | . | . | . | 12 | .
C[C@@H]1CN([C@@H](C)CO)C(=O)c2cc(NC(=O)Nc3ccc4c(c3)OCO4)ccc2O[C@@H]1CN(C)Cc1ccc(C(=O)O)cc1 | 3 | 39* | . | . | 0
COC(=O)c1cccc(Cn2nc(C)c([N+](=O)[O-])c2C)c1 | 15* | 6 | 0 | -6 | 2
Cc1noc(C)c1S(=O)(=O)N(C)C[C@H]1Oc2ccc(NC(=O)Cn3cnnn3)cc2CC(=O)N([C@H](C)CO)C[C@H]1C | 28* | 3 | . | . | -2
CCOC(=O)c1cc2c(=Cc3ccc(N(C)C)cc3)c3ccccc3n2[n+]1C | 0 | -3 | 5 | 5 | 52*
COc1cccc(S(=O)(=O)N(C)C[C@@H]2Oc3ncc(C#CCN(C)C)cc3C(=O)N([C@@H](C)CO)C[C@H]2C)c1 | -6 | -1 | . | . | 1
CN(C)S(=O)(=O)n1cc(/C=C(\NC(=O)c2ccccc2Cl)C(=O)NCCCn2ccnc2)c2ccccc21 | 19* | 4 | 6 | -12 | 4
Fc1ccc2cc(CCO[C@H]3CCCCO3)ncc2c1 | 7 | 3 | -5 | -7 | -4
CCOC(=O)c1c(CN(C)C)n(-c2ccc(C)cc2)c2cc(Br)c(O)cc12 | . | . | . | 49* | .
CCOC(=O)N1CCN(Cc2ccc(O)c3ncccc23)CC1 | -2 | -2 | . | . | 19
CCCCn1c(-c2csc(C(C)C)c2)n[nH]c1=S | 17* | -4 | 4 | 11 | -3
COc1ccc(NC(=O)Nc2ccc3c(c2)CC(=O)N([C@@H](C)CO)C[C@H](C)[C@H](CN(C)Cc2ccc(Oc4ccccc4)cc2)O3)cc1 | 2 | 5 | . | . | -1
O=C(CCc1nc2sc3c(c2c(=O)[nH]1)CCCC3)NCCc1ccc(F)cc1 | 9 | -4 | 3 | -3 | -1
COC(=O)c1c(NC(=O)COC(=O)CCNS(=O)(=O)c2ccccc2)sc(C)c1C | 0 | -1 | -4 | 6 | -1
O=C1O[C@@H](c2ccccc2)[C@@H](c2ccccc2)N2[C@@H](c3ccccc3OCCO)[C@]3(C(=O)Nc4ccc(C#CC5=CCCCC5)cc43)[C@@H](C(=O)N3CCN(c4ncccn4)CC3)[C@H]12 | 17* | -1 | . | . | 0
SMILES | SIRT5 inh | ERp5 inh | FN deposition inh | PDI inh | MLL AF4-AF9 inh
Clc1cccc(CN2CCC3CC2c2cc(N4CCCCC4)ccc23)c1 (stereo unspecified) | . | -3 | -2 | 0 | 26*
CCN(CC)N=Nc1ccc(S(N)(=O)=O)cc1 | 18* | 4 | 9 | 16 | 0
COc1ccc2c3c(n(C)c2c1)[C@@H](CO)NCC31CCN(Cc2ccc(-c3ccccn3)cc2)CC1 | . | 7 | . | . | ?
C[C@@H]1CN([C@H](C)CO)C(=O)c2cccc(NS(=O)(=O)c3ccc(Cl)cc3)c2O[C@@H]1CN(C)Cc1ccc(C(F)(F)F)cc1 | 2 | 28* | 0 | . | 5
CSc1n[nH]c(NC(C)=O)n1 | . | . | . | 7 | .
CCc1ccc(OCC(=O)NN2Cc3ccccc3C2=N)cc1 | 24* | -7 | 3 | -5 | 1
COCCNC(=O)Cn1cnc2sc(C)c(S(=O)(=O)N3CCC(C)CC3)c2c1=O | . | . | -6 | -1 | .
COc1cc(/C=C2\SC(=S)N(NS(=O)(=O)c3ccccc3)C2=O)ccc1O | 1 | 1 | 0 | 41* | -23
Cc1ccc(NC(=S)NC(=O)c2cncc(Br)c2)cc1Cl | 29* | 5 | -3 | -8 | -5
COC(=O)c1[nH]c2ccc(C)cc2c1NC(=O)CCN1CCN(Cc2ccc3c(c2)OCO3)CC1 | . | . | -14 | -3 | .
COCCN=c1scc(-c2cccs2)n1/N=C/c1ccc(O)c(O)c1O | 2 | 1 | 7 | 0 | 53*
CN(Cc1ccccc1)C(=O)NC1CCCCC1 | . | . | -10 | 0 | .
O=C(COc1ncnc2cc(Cl)ccc12)c1ccc2c(c1)OCCO2 | -1 | 5 | -1 | 0 | 1
CCN(CC)S(=O)(=O)c1ccc(Cl)c(C(=O)N2CCc3ccccc32)c1 | . | . | . | -2 | .
Cc1nc2nc(-c3ccccc3)cn2nc1C | 22* | 4 | . | 3 | 2
C[C@@H]1CN([C@H](C)CO)C(=O)CCCn2nncc2CO[C@H]1CN(C)S(=O)(=O)c1ccc(Cl)cc1 | 19*! | 5 | 1 | 2 | -1
COc1cccc(C(=O)Nc2nnc(-c3cccs3)o2)c1 | 4 | -3 | 3 | 9 | 45*
Cc1ccc(C(=O)N/N=C/c2cccc(OC(=O)/C=C/c3ccco3)c2)cn1 | 24* | -2 | 2 | 7 | 1
O=C(NCC[C@@H]1CC[C@@H](NC(=O)c2cccnc2)[C@H](CO)O1)Nc1ccc(C(F)(F)F)cc1 | 0 | 7 | -4 | . | 26*
Cn1cccc1/C=C1\SC(=S)N(NC(=O)c2ccccc2O)C1=O | 5 | 0 | 16 | -1 | 12
CN(C)c1ccc(/C=N/NC(=O)c2nnn(-c3nonc3N)c2CN(C)c2ccccc2)cc1 | 17* | 4 | 6 | 2 | 3
